Laboratory results: ChEMBL document CHEMBL3352053, “New silibinin glyco-conjugates: synthesis and evaluation of antioxidant properties” (Bioorg Med Chem Lett, 2014)

Columns and labels:
[1] = Antioxidant activity assessed as DPPH radical scavenging activity after 10 mins; format: physicochemical
Method in brief: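 Freshly prepared DPPH solution in test tubes; analogue solutions (1 mM–1 µM) added to a final volume of 2.25 mL. Absorbance read at 515 nm after 10 min. References prepared as 1 mM methanol stocks. IC50 calculated from at least three independent experiments.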

[2] = Toxicity in human MKN28 cells assessed as cell viability at 10 to 200 uM after 48 hrs by MTT assay; format: cell-based, MKN-28; settings: read-out: Activity
Method in brief: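 MKN28 cells incubated under basal conditions with compounds (10–200 µM) for 1–48 h, with serum-free medium as control. Viability read by MTT assay. Mean ± SD from three separate experiments run in duplicate.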

[3] = Inhibition of xanthine oxidase in human MKN28 cells assessed as inhibition of xanthine oxidase-induced cell damage by measuring cell viability at 10 to 200 uM after 48 hrs by MTT assay; format: cell-based; settings: mkn-28, 48 h
Method in brief: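 MKN28 cells pre-incubated with compounds (10–200 µM) for 1–48 h, washed, then exposed for 2 h to xanthine (1 mM) plus xanthine oxidase to induce oxidative stress. Controls were serum-free medium alone, and serum-free medium followed by X–XO. Viability read by MTT assay. Mean ± SD from three separate experiments run in duplicate.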

IC50 [1]	Compound	viability at 48 h, up to 200 µM [2]	Activity [3]
155 µM	COc1cc([C@H]2Oc3cc([C@H]4Oc5cc(O)cc(O)c5C(=O)[C@@H]4O)ccc3O[C@H]2COP(=O)([O-])OC2O[C@H](CO)[C@H](OC3O[C@H](CO)[C@H](O)[C@H](O)[C@H]3O)[C@H](O)[C@H]2O)ccc1O.[Na+] (stereo partly specified)	91.8%	48.4%
233 µM	COc1cc([C@H]2Oc3cc([C@H]4Oc5cc(O)cc(O)c5C(=O)[C@@H]4O)ccc3O[C@H]2COP(=O)([O-])OC2O[C@H](CO)[C@H](O)[C@H](O)[C@H]2O)ccc1O.[Na+] (stereo partly specified)	84.1%	42.8%
392 µM	COc1cc(C2Oc3cc([C@H]4Oc5cc(O)cc(O)c5C(=O)[C@@H]4O)ccc3OC2CO)ccc1O (stereo partly specified) [SILIBININ]	45.3%	42.4%
302 µM	COc1cc([C@H]2Oc3cc([C@H]4Oc5cc(O)cc(O)c5C(=O)[C@@H]4O)ccc3O[C@H]2COP(=O)([O-])OC2O[C@H](CO)[C@@H](O)[C@H](O)[C@H]2O)ccc1O.[Na+] (stereo partly specified)	89.2%	42.7%
27 µM	COc1cc([C@H]2Oc3cc(-c4oc5cc(O)cc(O)c5c(=O)c4O)ccc3O[C@@H]2CO)ccc1O	–	–
108 µM	COc1cc([C@H]2Oc3cc([C@H]4Oc5cc(O)cc(O)c5C(=O)[C@@H]4O)ccc3O[C@H]2COP(=O)([O-])OC2O[C@H](CO)[C@@H](O)[C@H](O)[C@@H]2O)ccc1O.[Na+] (stereo partly specified)	89.5%	42.3%
